From ChEMBL document CHEMBL4152217, “Quinonoid compounds via reactions of lawsone and 2-aminonaphthoquinone with α-bromonitroalkenes and nitroallylic acetates: Structural diversity by C-ring modification and cytotoxic evaluation against cancer cells” (Eur J Med Chem, 2018)

How the values were obtained:
Jurkat = test: Cytotoxicity against human Jurkat cell viability after 72 hrs by MTT assay
HL-60 = test: Cytotoxicity against human HL60 cells assessed as reduction in cell viability after 72 hrs by MTT assay; assay type: functional, cell-based; conditions: HL-60, 72 h
Summary of the method: (§1)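 MTT viability assay. Cancer lines grown in RPMI 1640 and L929 fibroblasts in DMEM, each with 10% FBS, 2 mM glutamine, penicillin/streptomycin, 37 °C, 5% CO2. PBMC were taken from healthy donors by density-gradient centrifugation, kept in RPMI with 20% FBS and stimulated with 2% phytohemagglutinin. Cells were exposed 72 h (0.01–27.32 µM). MTT 0.5 mg/mL for 3 h, absorbance read at 550 nm. IC50 with 95% CI from nonlinear regression; triplicate, ≥3 independent experiments.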

HCT-116 = test: Cytotoxicity against human HCT116 cells assessed as reduction in cell viability after 72 hrs by MTT assay; assay type: functional, cell-based; conditions: HCT-116, 72 h; summary of the method: as §1
SF-295 = test: Cytotoxicity against human SF295 cells assessed as reduction in cell viability after 72 hrs by MTT assay; conditions: SF-295, 72 h
OVCAR-8 = test: Cytotoxicity against human OVCAR8 cells assessed as reduction in cell viability after 72 hrs by MTT assay; conditions: OVCAR-8, 72 h
NCI-H460 = test: Cytotoxicity against human NCI-H460 cells assessed as reduction in cell viability after 72 hrs by MTT assay; conditions: NCI-H460, 72 h
PBMC = test: Cytotoxicity against human PBMC cells assessed as reduction in cell viability after 72 hrs by MTT assay
PC-3 = test: Cytotoxicity against human PC3 cells assessed as reduction in cell viability after 72 hrs by MTT assay; assay type: functional, cell-based; conditions: PC-3, 72 h; summary of the method: as §1
MX1 = test: Cytotoxicity against human MX1 cells assessed as reduction in cell viability after 72 hrs by MTT assay; conditions: MX1, 72 h
L929 = test: Cytotoxicity against mouse L929 cells assessed as reduction in cell viability after 72 hrs by MTT assay; assay type: cell-based; conditions: L929, 72 h; summary of the method: as §1

## COc1ccc(-c2coc3c2C(=O)c2ccccc2C3=O)cc1
Jurkat
  IC50: 3.81 µM
HL-60
  IC50: 4.31 µM
HCT-116
  IC50: 5.78 µM
SF-295
  IC50: 4.99 µM
OVCAR-8
  IC50: 6.01 µM
NCI-H460
  IC50: 6.34 µM
PBMC
  IC50: > 16.4 µM
PC-3
  IC50: 4.96 µM
MX1
  IC50: 5.59 µM
L929
  IC50: > 16.4 µM

## CCOC(=O)Cc1oc2c(c1/C=C/c1ccccc1)C(=O)c1ccccc1C2=O
HL-60
  IC50: 10.7 µM
HCT-116
  IC50: > 13 µM
SF-295
  IC50: > 13 µM
NCI-H460
  IC50: > 13 µM
PBMC
  IC50: > 13 µM
PC-3
  IC50: > 13 µM
L929
  IC50: > 13 µM

## CCOC(=O)Cc1c(-c2cccs2)c2c(n1-c1ccccc1)C(=O)c1ccccc1C2=O
HL-60
  IC50: 2.63 µM
HCT-116
  IC50: > 11.3 µM
SF-295
  IC50: > 11.3 µM
NCI-H460
  IC50: > 11.3 µM
PBMC
  IC50: > 11.3 µM
PC-3
  IC50: > 11.3 µM
L929
  IC50: > 11.3 µM

## CCOC(=O)Cc1oc2c(c1-c1cccc3ccccc13)C(=O)c1ccccc1C2=O
HL-60
  IC50: 6.69 µM
HCT-116
  IC50: > 12.2 µM
SF-295
  IC50: > 12.2 µM
NCI-H460
  IC50: > 12.2 µM
PBMC
  IC50: > 12.2 µM
PC-3
  IC50: > 12.2 µM
L929
  IC50: > 12.2 µM

## CCOC(=O)Cc1c(-c2ccc(C)cc2)c2c(n1-c1ccc(C)cc1)C(=O)c1ccccc1C2=O
HL-60
  IC50: > 10.8 µM
HCT-116
  IC50: > 10.8 µM
SF-295
  IC50: > 10.8 µM
NCI-H460
  IC50: > 10.8 µM
PBMC
  IC50: > 10.8 µM
PC-3
  IC50: > 10.8 µM
L929
  IC50: > 10.8 µM

## Cc1ccc(-c2cn(-c3ccc(C)cc3)c3c2C(=O)c2ccccc2C3=O)cc1
HL-60
  IC50: > 11.3 µM
HCT-116
  IC50: > 11.3 µM
SF-295
  IC50: > 11.3 µM
NCI-H460
  IC50: > 11.3 µM
PBMC
  IC50: > 11.3 µM
PC-3
  IC50: > 11.3 µM
L929
  IC50: > 11.3 µM

## CCOC(=O)Cc1c(-c2ccc(OC)c(OC)c2)c2c(n1-c1cccc(Br)c1)C(=O)c1ccccc1C2=O
HL-60
  IC50: > 8.72 µM
HCT-116
  IC50: > 8.72 µM
SF-295
  IC50: > 8.72 µM
NCI-H460
  IC50: > 8.72 µM
PBMC
  IC50: > 8.72 µM
PC-3
  IC50: > 8.72 µM
L929
  IC50: > 8.72 µM

## CCOC(=O)Cc1c(-c2ccc(OC)c(OC)c2)c2c(n1-c1ccc(Cl)cc1)C(=O)c1ccccc1C2=O
HL-60
  IC50: > 9.45 µM
HCT-116
  IC50: > 9.45 µM
SF-295
  IC50: > 9.45 µM
NCI-H460
  IC50: > 9.45 µM
PBMC
  IC50: > 9.45 µM
PC-3
  IC50: > 9.45 µM
L929
  IC50: > 9.45 µM

## CCOC(=O)Cc1c(-c2ccccc2)c2c(n1-c1ccc(C)cc1)C(=O)c1ccccc1C2=O
HL-60
  IC50: > 11.1 µM
HCT-116
  IC50: > 11.1 µM
SF-295
  IC50: > 11.1 µM
NCI-H460
  IC50: > 11.1 µM
PBMC
  IC50: > 11.1 µM
PC-3
  IC50: > 11.1 µM
L929
  IC50: > 11.1 µM

## COc1ccc(-n2cc(-c3ccco3)c3c2C(=O)c2ccccc2C3=O)cc1
HL-60
  IC50: > 13.5 µM
HCT-116
  IC50: > 13.5 µM
SF-295
  IC50: > 13.5 µM
NCI-H460
  IC50: > 13.5 µM
PBMC
  IC50: > 13.5 µM
PC-3
  IC50: > 13.5 µM
L929
  IC50: > 13.5 µM

## COc1ccc(-c2cn(-c3ccc(F)cc3)c3c2C(=O)c2ccccc2C3=O)cc1
HL-60
  IC50: > 13.2 µM
HCT-116
  IC50: > 13.2 µM
SF-295
  IC50: > 13.2 µM
NCI-H460
  IC50: > 13.2 µM
PBMC
  IC50: > 13.2 µM
PC-3
  IC50: > 13.2 µM
L929
  IC50: > 13.2 µM

## COc1ccc(-n2cc(-c3ccccc3)c3c2C(=O)c2ccccc2C3=O)cc1
HL-60
  IC50: > 13.2 µM
HCT-116
  IC50: > 13.2 µM
SF-295
  IC50: > 13.2 µM
NCI-H460
  IC50: > 13.2 µM
PBMC
  IC50: > 13.2 µM
PC-3
  IC50: > 13.2 µM
L929
  IC50: > 13.2 µM

## CCOC(=O)Cc1oc2c(c1-c1cc(OC)c(OC)c(OC)c1)C(=O)c1ccccc1C2=O
HL-60
  IC50: 4.01 µM
HCT-116
  IC50: > 11.1 µM
SF-295
  IC50: 10.3 µM
NCI-H460
  IC50: > 11.1 µM
PBMC
  IC50: > 11.1 µM
PC-3
  IC50: 8.61 µM
L929
  IC50: > 11.1 µM

## CCOC(=O)Cc1oc2c(c1-c1ccc(OC)c(OC)c1)C(=O)c1ccccc1C2=O
HL-60
  IC50: 3.97 µM
HCT-116
  IC50: 6.16 µM
SF-295
  IC50: > 11.9 µM
NCI-H460
  IC50: 7.53 µM
PBMC
  IC50: > 11.9 µM
PC-3
  IC50: > 11.9 µM
L929
  IC50: 8.47 µM

## COc1ccc(-n2cc(-c3ccc(C)cc3)c3c2C(=O)c2ccccc2C3=O)cc1
HL-60
  IC50: > 12.7 µM
HCT-116
  IC50: > 12.7 µM
SF-295
  IC50: > 12.7 µM
NCI-H460
  IC50: > 12.7 µM
PBMC
  IC50: > 12.7 µM
PC-3
  IC50: > 12.7 µM
L929
  IC50: > 12.7 µM

## CCOC(=O)Cc1c(-c2ccc(Cl)cc2)c2c(n1-c1ccc(OC)cc1)C(=O)c1ccccc1C2=O
HL-60
  IC50: > 10 µM
HCT-116
  IC50: > 10 µM
SF-295
  IC50: > 10 µM
NCI-H460
  IC50: > 10 µM
PBMC
  IC50: > 10 µM
PC-3
  IC50: > 10 µM
L929
  IC50: > 10 µM

## COc1ccc(-c2cn(-c3ccc(OC)cc3)c3c2C(=O)c2ccccc2C3=O)cc1
HL-60
  IC50: > 12.2 µM
HCT-116
  IC50: > 12.2 µM
SF-295
  IC50: > 12.2 µM
NCI-H460
  IC50: > 12.2 µM
PBMC
  IC50: > 12.2 µM
PC-3
  IC50: > 12.2 µM
L929
  IC50: > 12.2 µM

## CCCCn1cc(-c2ccc(Cl)cc2)c2c1C(=O)c1ccccc1C2=O
HL-60
  IC50: > 13.8 µM
HCT-116
  IC50: > 13.8 µM
PC-3
  IC50: > 13.8 µM
L929
  IC50: > 13.8 µM
